ChEMBL document CHEMBL4673252, “Discovery and Early Clinical Development of Isobutyl 1-[8-Methoxy-5-(1-oxo-3H-isobenzofuran-5-yl)-[1,2,4]triazolo[1,5-a]pyridin-2-yl]cyclopropanecarboxylate (LEO 39652), a Novel "Dual-Soft" PDE4 Inhibitor for Topical Treatment of Atopic Dermatitis” (J Med Chem, 2020)

How the values were obtained:
Phosphodiesterase 4 = Phosphodiesterase 4 (Homo sapiens, UniProt P27815+Q08499+Q07343+Q08493); test: Inhibition of PDE4 (unknown origin); assay type: protein assay
[1] = Clearance in human liver microsomes at 0.5 uM incubated for 40 mins in presence of NADPH by LC-MS/MS analysis; assay type: ADME, Microsome; conditions: read-out: CLH
In short: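 Human liver microsomes (0.5 mg/mL) with 1 mM NADPH and 0.5 μM test compound, incubated for 40 min. Samples were taken before NADPH and at 5, 10, 20, 40 min, quenched with cold acetonitrile containing internal standard, and analysed by LC-MS/MS. Control incubations in buffer and without NADPH. Apparent clearance was calculated from depletion.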

[2] = Half life in human whole blood at 0.1 uM by LC-MS/MS analysis; assay type: ADME, tissue-based
[3] = Half life in human keratinocytes at 1 uM by LC-MS/MS analysis; assay type: ADME, cell-based, Keratinocyte
In short: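 Plated human epidermal keratinocytes (1 × 10⁴ cells/well) with 1 μM compound in duplicate for up to 24 h; sampled at 0, 1, 2, 4, 24 h, acetonitrile precipitation, LC-MS/MS. Controls in growth medium. Half-life reported.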

[4] = Half life in mini pig whole blood at 0.1 uM by LC-MS/MS analysis; assay type: ADME, tissue-based, Sus scrofa domesticus
[5] = Half life in rat whole blood at 0.1 uM by LC-MS/MS analysis; assay type: ADME, tissue-based
[6] = Clearance in human hepatocytes at 10 uM by UPLC/TOF-MS analysis; assay type: ADME, cell-based, Hepatocyte
[7] = Clearance in mini pig hepatocytes at 10 uM by UPLC/TOF-MS analysis; assay type: ADME, cell-based, Sus scrofa domesticus, Hepatocyte; conditions: read-out: CLH
[8] = Drug exposure in human assessed as ratio of drug level to total AUC at 0.25% of Isobutyl 1-[8-Methoxy-5-(1-oxo-3H-isobenzofuran-5-yl)-[1,2,4]-triazolo[1,5-a]pyridin-2-yl]cyclopropanecarboxylate dosed via topical administration in lipid cream; assay type: ADME, organism-based; conditions: in vivo, topical_or_ocular
[9] = Drug exposure in Isobutyl 1-[8-Methoxy-5-(1-oxo-3H-isobenzofuran-5-yl)-[1,2,4]-triazolo[1,5-a]pyridin-2-yl]cyclopropanecarboxylate dosed cynomolgus monkey assessed as ratio of drug level to total AUC; assay type: ADME, organism-based, Macaca fascicularis; conditions: in vivo
In short: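 Blood was drawn at 0.25–24 h after infusion start and 6, 12, 24 h after infusion end into EDTA-K3, then plasma stabilized with ascorbic acid. LC-MS/MS quantification of parent and metabolites; noncompartmental PK.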

[10] = Drug exposure in of Isobutyl 1-[8-Methoxy-5-(1-oxo-3H-isobenzofuran-5-yl)-[1,2,4]-triazolo[1,5-a]pyridin-2-yl]cyclopropanecarboxylate dosed Gottingen mini pig assessed as ratio of drug level to total AUC at 0.5 to 2 mg/kg, iv measured up to 24 hrs by LC-MS/MS analysis; assay type: ADME, organism-based, Sus scrofa domesticus; conditions: in vivo, dose 0.5-2 mg/kg
[11] = Drug exposure in of Isobutyl 1-[8-Methoxy-5-(1-oxo-3H-isobenzofuran-5-yl)-[1,2,4]-triazolo[1,5-a]pyridin-2-yl]cyclopropanecarboxylate dosed Sprague-Dawley rat assessed as ratio of drug level to total AUC at 0.075 mg/kg, iv measured up to 30 mins by LC-MS/MS analysis; assay type: ADME, organism-based; conditions: in vivo, 0.5 h
In short: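 Male Sprague Dawley rats (n = 3) received a single iv injection of 0.075 mg/kg (50 μg/mL, 1.5 mL/kg) in 20% cyclodextrin. Blood was taken from the tongue vein at 1, 3, 6, 9, 12, 15 and 30 min into lithium-heparin, diluted 1:1 with heparin water, and analysed by LC-MS/MS for parent and metabolites.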

[12] = Drug exposure in skin of Gottingen mini pig at 0.25% dosed topically as monoglyceride cream measured after 24 hrs by LC-MS/MS analysis; assay type: ADME, organism-based, Sus scrofa domesticus, Skin of body; conditions: in vivo, topical_or_ocular
In short: (§1)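 Female Göttingen minipigs received single topical application of 1 or 2.5 mg/g monoglyceride cream at 10 μL/cm² over 4 cm² of belly/flank; excess removed. At 24 h sites were tape stripped (2 + 10 strips), 8 mm punch biopsies were taken and snap frozen, then homogenized, acetonitrile precipitated and analysed by LC-MS/MS; n = 2.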

[13] = Drug exposure in skin of Gottingen mini pig at 0.1% dosed topically as monoglyceride cream measured after 24 hrs by LC-MS/MS analysis; assay type: ADME, organism-based, Sus scrofa domesticus, Skin of body; conditions: in vivo, topical_or_ocular; in short: as §1
[14] = Cmax in cynomolgus monkey at 30 mg/kg, sc dosed as single administration; assay type: ADME, organism-based, Macaca fascicularis; set-up: route subcutaneous, dose 30 mg/kg; conditions: in vivo, read-out: Cmax
In short: (§2)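 Single subcutaneous dose of 30 mg/kg.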

[15] = Cmax in human patient with atopic dermatitis at 0.25% dosed topically as lipid cream; assay type: ADME, organism-based; set-up: dose 0.25 %; conditions: in vivo, topical or ocular
[16] = AUC (0 to 24 hrs) in cynomolgus monkey at 30 mg/kg, sc dosed as single administration; assay type: ADME, organism-based, Macaca fascicularis; set-up: time < 24 hr, route subcutaneous, dose 30 mg/kg; conditions: in vivo; in short: as §2
[17] = AUC (0 to 24 hrs) in human patient with atopic dermatitis at 0.25% dosed topically as lipid cream; assay type: ADME, organism-based; set-up: time < 24 hr, dose 0.25 %; conditions: in vivo, topical or ocular
[18] = Phototoxicity in mouse 3T3 cells; assay type: cell-based
[19] = Half life in cynomolgus monkey whole blood at 0.1 uM by LC-MS/MS analysis; assay type: ADME, tissue-based, Macaca fascicularis
[20] = Drug metabolism in rat whole blood assessed as 4-[2-(1-Carboxycyclopropyl)-8-methoxy-[1,2,4]triazolo[1,5-a]-pyridin-5-yl]-2-(hydroxymethyl)benzoic Acid formation at 0.1 uM measured up to 120 mins by LC-MS/MS analysis; assay type: ADME, tissue-based; conditions: 2 h
TK6 = test: Genotoxicity in human TK6 cells in absence of S9 fraction by GreenScreen assay; assay type: toxicity, cell-based

| Compound | IC50 (Phosphodiesterase 4) | CLint scaled at 0.5 µM [1] | half-life at 0.1 µM [2] | half-life at 1 µM [3] | half-life at 0.1 µM [4] | half-life at 0.1 µM [5] | CLhep predicted at 10 µM [6] | CLint scaled at 10 µM [7] | Drug uptake [8] | Drug uptake [9] | Drug uptake [10] | Drug uptake [11] | Drug uptake [12] | Drug uptake [13] | Cmax [14] | Cmax [15] | AUC(0-t) at 24 h [16] | AUC(0-t) at 24 h [17] | further results |
| --- | --- | --- | --- | --- | --- | --- | --- | --- | --- | --- | --- | --- | --- | --- | --- | --- | --- | --- | --- |
| COc1ccc(C(=O)Cc2c(Cl)cncc2Cl)n2nc(C3CC3)nc12 | 1.7 nM | – | – | – | – | – | – | – | – | – | – | – | – | – | – | – | – | – | – |
| COc1ccc(-c2ccc3c(c2)COC3=O)n2nc(C3(C(=O)O)CC3)nc12 | – | < 16 mL/min/kg | > 1 h | > 12 h | > 1 h | > 1 h | 5.2 mL/min/kg | < 11 mL/min/kg | 15% | 45% | 55% | 55% | < 0.1 µM | < 0.1 µM | 71.7 ng/mL | 0.355 ng/mL | 208 ng·h/mL | 5.18 ng·h/mL | – |
| CC[C@@H](C)OC(=O)C1(c2nc3c(OC)ccc(-c4ccc5c(c4)COC5=O)n3n2)CC1 | – | > 200 mL/min/kg | 0.217 h | > 12 h | – | – | – | – | – | – | – | – | – | – | – | – | – | – | Activity [18]: Toxic |
| COc1ccc(-c2ccc(C(=O)O)c(CO)c2)n2nc(C3(C(=O)OCC(C)C)CC3)nc12 | – | > 167 mL/min/kg | > 1 h | > 12 h | > 1 h | 0.567 h | 13 mL/min/kg | 21 mL/min/kg | 12% | 36% | 15% | 26% | 2 µM | 0.6 µM | 749 ng/mL | 0.299 ng/mL | 932 ng·h/mL | 4.18 ng·h/mL | half-life at 0.1 µM [19]: > 1 h; Drug metabolism [20]: Metabolite_Detected |
| COc1ccc(-c2ccc(C(=O)O)c(CO)c2)n2nc(C3(C(=O)O)CC3)nc12 | – | < 11 mL/min/kg | > 1 h | > 12 h | > 1 h | > 1 h | < 5.2 mL/min/kg | < 10 mL/min/kg | 71% | 13% | 23% | 14% | 6 µM | 3 µM | 407 ng/mL | 1.89 ng/mL | 1300 ng·h/mL | 24.7 ng·h/mL | – |
| COc1ccc(C(=O)Cc2c(Cl)cncc2Cl)n2ncnc12 | 100 nM | – | – | – | – | – | – | – | – | – | – | – | – | – | – | – | – | – | – |
| COc1ccc(-c2ccc3c(c2)COC3=O)n2nc(C3(C(=O)OC4CCOCC4)CC3)nc12 | – | 97 mL/min/kg | 0.167 h | > 12 h | – | – | – | – | – | – | – | – | – | – | – | – | – | – | Activity (TK6): Toxic |
| CCCNC(=O)COc1c(C(=O)Cc2c(Cl)cncc2Cl)ccc(OC)c1OC | 2.8 nM | – | – | – | – | – | – | – | – | – | – | – | 26 µM | 14 µM | – | – | – | – | – |
